Converted amounts (≈) assume the structure as drawn.
Experiments:
Assay type in all cases: functional
Staphylococcus aureus = experiment: Antibacterial activity against methicillin-resistant Staphylococcus aureus
Summary of the method: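 Broth dilution MIC against MRSA in Mueller-Hinton broth with 1-5 × 10^5 CFU/mL inoculum. Compounds were serially diluted in DMSO (final DMSO 1%, top concentration 300 µM) and incubated 20-72 h at 37 °C. MIC was read by visual turbidity or microscopy. Vehicle and reference agents served as controls; run in duplicate.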

Streptococcus pneumoniae = experiment: Antibacterial activity tested against ampicillin and erythromycin-resistant Streptococcus pneumoniae
Summary of the method: (§1)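 Broth MIC against clinical isolates (S. pneumoniae, VRE E. faecalis) in tryptic soy broth with 7% calf serum, inoculum 1-5 × 10^5 CFU/mL. DMSO serial dilutions gave 1% final DMSO and a 300 µM highest concentration. Plates were incubated 20-72 h at 37 °C and read by turbidity or microscopy. Vehicle and reference controls were included; run in duplicate.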

Enterococcus faecalis = experiment: Antibacterial activity tested against vancomycin-resistant Enterococcus faecalis; summary of the method: as §1

Compound: CCn1cc(C(=O)O)c(=O)c2cc(F)c(N3CCNCC3)c(F)c21
- MIC (Staphylococcus aureus): 2.31 µM (≈ 0.779 µg/mL)
- MIC (Streptococcus pneumoniae): 18.5 µM (≈ 6.24 µg/mL)
- MIC (Enterococcus faecalis): 18.5 µM (≈ 6.24 µg/mL)

Compound: CCn1cc(C(=O)O)c(=O)c2cc(F)c(N3CCN(CC(=O)c4ccc(OC)cc4)CC3)cc21
- MIC (Staphylococcus aureus): 6.7 µM (≈ 3.13 µg/mL)
- MIC (Streptococcus pneumoniae): > 200 µM
- MIC (Enterococcus faecalis): > 200 µM

Compound: O=C(O)c1cn(-c2ccc([N+](=O)[O-])cc2)c2cc(N3CCN(C/C(=N\O)c4ccc(F)cc4)CC3)c(F)cc2c1=O
- MIC (Staphylococcus aureus): > 200 µM
- MIC (Streptococcus pneumoniae): > 200 µM
- MIC (Enterococcus faecalis): > 200 µM

Compound: CCn1cc(C(=O)O)c(=O)c2cc(F)c(N3CCN(C/C(=N\O)c4ccc(F)cc4)CC3)c(F)c21
- MIC (Staphylococcus aureus): 0.61 µM (≈ 0.298 µg/mL)
- MIC (Streptococcus pneumoniae): 6.14 µM (≈ 3 µg/mL)
- MIC (Enterococcus faecalis): 2.05 µM (≈ 1 µg/mL)

Compound: Nc1ccc(-n2cc(C(=O)O)c(=O)c3cc(F)c(N4CCNCC4)cc32)c(F)c1
- MIC (Staphylococcus aureus): 0.97 µM (≈ 0.388 µg/mL)
- MIC (Streptococcus pneumoniae): 3.9 µM (≈ 1.56 µg/mL)
- MIC (Enterococcus faecalis): 15.6 µM (≈ 6.25 µg/mL)

Compound: COc1ccc(/C(CN2CCN(c3cc4c(cc3F)c(=O)c(C(=O)O)cn4-c3ccc([N+](=O)[O-])cc3F)CC2)=N/O)cc1
- MIC (Staphylococcus aureus): 0.34 µM (≈ 0.202 µg/mL)
- MIC (Streptococcus pneumoniae): 1.31 µM (≈ 0.778 µg/mL)
- MIC (Enterococcus faecalis): 5.27 µM (≈ 3.13 µg/mL)

Compound: CCn1cc(C(=O)O)c(=O)c2cc(F)c(N3CCN(C/C(=N/NC(N)=O)c4ccccc4)CC3)c(F)c21
- MIC (Staphylococcus aureus): 0.39 µM (≈ 0.2 µg/mL)
- MIC (Streptococcus pneumoniae): 6.11 µM (≈ 3.13 µg/mL)
- MIC (Enterococcus faecalis): 6.11 µM (≈ 3.13 µg/mL)

Compound: CCn1cc(C(=O)O)c(=O)c2cc(F)c(N3CCN(C/C(=N\OC)c4ccc(OC)cc4)CC3)cc21
- MIC (Staphylococcus aureus): 1.57 µM (≈ 0.78 µg/mL)
- MIC (Streptococcus pneumoniae): 12.6 µM (≈ 6.26 µg/mL)
- MIC (Enterococcus faecalis): 12.6 µM (≈ 6.26 µg/mL)

Compound: O=C(O)c1cn(-c2ccc([N+](=O)[O-])cc2F)c2cc(N3CCNCC3)c(F)cc2c1=O
- MIC (Staphylococcus aureus): 7.27 µM (≈ 3.13 µg/mL)
- MIC (Streptococcus pneumoniae): 0.46 µM (≈ 0.198 µg/mL)
- MIC (Enterococcus faecalis): 29 µM (≈ 12.5 µg/mL)

Compound: CCn1cc(C(=O)O)c(=O)c2cc(F)c(N3CCN(C/C(=N/N=C(/N)S)c4ccccc4)CC3)c(F)c21
- MIC (Staphylococcus aureus): 0.74 µM (≈ 0.391 µg/mL)
- MIC (Streptococcus pneumoniae): > 200 µM
- MIC (Enterococcus faecalis): > 200 µM

Compound: CCn1cc(C(=O)O)c(=O)c2cc(F)c(N3CCN(CC(=O)c4ccccc4)CC3)cc21
- MIC (Staphylococcus aureus): 7.15 µM (≈ 3.13 µg/mL)
- MIC (Streptococcus pneumoniae): > 200 µM
- MIC (Enterococcus faecalis): > 200 µM

Compound: COc1ccc(C(=O)CN2CCN(c3cc4c(cc3F)c(=O)c(C(=O)O)cn4-c3ccc([N+](=O)[O-])cc3F)CC2)cc1
- MIC (Staphylococcus aureus): 2.7 µM (≈ 1.56 µg/mL)
- MIC (Streptococcus pneumoniae): 5.41 µM (≈ 3.13 µg/mL)
- MIC (Enterococcus faecalis): 43.2 µM (≈ 25 µg/mL)

Compound: CCn1cc(C(=O)O)c(=O)c2cc(F)c(N3CCN(C/C(=N/NC(N)=O)c4ccccc4)CC3)cc21
- MIC (Staphylococcus aureus): 3.15 µM (≈ 1.56 µg/mL)
- MIC (Streptococcus pneumoniae): 25.3 µM (≈ 12.5 µg/mL)
- MIC (Enterococcus faecalis): 25.3 µM (≈ 12.5 µg/mL)

Compound: COc1ccc(C(=O)CN2CCN(c3cc4c(cc3F)c(=O)c(C(=O)O)cn4-c3ccc([N+](=O)[O-])cc3)CC2)cc1
- MIC (Staphylococcus aureus): 5.58 µM (≈ 3.13 µg/mL)
- MIC (Streptococcus pneumoniae): > 200 µM
- MIC (Enterococcus faecalis): > 200 µM

Compound: CCn1cc(C(=O)O)c(=O)c2cc(F)c(N3CCN(CC(=O)c4ccc(Cl)cc4)CC3)cc21
- MIC (Staphylococcus aureus): > 200 µM
- MIC (Streptococcus pneumoniae): > 200 µM
- MIC (Enterococcus faecalis): > 200 µM

Compound: COc1ccc(/C(CN2CCN(c3cc4c(cc3F)c(=O)c(C(=O)O)cn4-c3ccc(N)cc3F)CC2)=N/O)cc1
- MIC (Staphylococcus aureus): 0.53 µM (≈ 0.299 µg/mL)
- MIC (Streptococcus pneumoniae): 1.77 µM (≈ 0.998 µg/mL)
- MIC (Enterococcus faecalis): 5.32 µM (≈ 3 µg/mL)

Compound: CCn1cc(C(=O)O)c(=O)c2cc(F)c(N3CCN(C/C(=N\O)c4ccc(Cl)cc4)CC3)c(F)c21
- MIC (Staphylococcus aureus): 0.59 µM (≈ 0.298 µg/mL)
- MIC (Streptococcus pneumoniae): 19.8 µM (≈ 10 µg/mL)
- MIC (Enterococcus faecalis): 19.8 µM (≈ 10 µg/mL)

Compound: CCn1cc(C(=O)O)c(=O)c2cc(F)c(N3CCN(C/C(=N\O)c4ccc(OC)cc4)CC3)c(F)c21
- MIC (Staphylococcus aureus): 0.2 µM (≈ 0.1 µg/mL)
- MIC (Streptococcus pneumoniae): 6.25 µM (≈ 3.13 µg/mL)
- MIC (Enterococcus faecalis): 3.12 µM (≈ 1.56 µg/mL)

Compound: CCn1cc(C(=O)O)c(=O)c2cc(F)c(N3CCN(C/C(=N/N=C(/N)S)c4ccccc4)CC3)cc21
- MIC (Staphylococcus aureus): 1.53 µM (≈ 0.781 µg/mL)
- MIC (Streptococcus pneumoniae): 24.5 µM (≈ 12.5 µg/mL)
- MIC (Enterococcus faecalis): 12.2 µM (≈ 6.23 µg/mL)

Compound: COc1ccc(/C(CN2CCN(c3cc4c(cc3F)c(=O)c(C(=O)O)cn4-c3ccc([N+](=O)[O-])cc3)CC2)=N/O)cc1
- MIC (Staphylococcus aureus): 1.36 µM (≈ 0.783 µg/mL)
- MIC (Streptococcus pneumoniae): 10.9 µM (≈ 6.27 µg/mL)
- MIC (Enterococcus faecalis): 21.7 µM (≈ 12.5 µg/mL)

Compound: CCn1cc(C(=O)O)c(=O)c2cc(F)c(N3CCN(C/C(=N\O)c4ccc(F)cc4)CC3)cc21
- MIC (Staphylococcus aureus): 2.13 µM (≈ 1 µg/mL)
- MIC (Streptococcus pneumoniae): > 200 µM
- MIC (Enterococcus faecalis): > 200 µM

Compound: CCn1cc(C(=O)O)c(=O)c2cc(F)c(N3CCN(C/C(=N\O)c4ccc(Cl)cc4)CC3)cc21
- MIC (Staphylococcus aureus): > 200 µM
- MIC (Streptococcus pneumoniae): > 200 µM
- MIC (Enterococcus faecalis): > 200 µM

Compound: CCn1cc(C(=O)O)c(=O)c2cc(F)c(N3CCN(C/C(=N\O)c4ccccc4)CC3)cc21
- MIC (Staphylococcus aureus): 0.44 µM (≈ 0.199 µg/mL)
- MIC (Streptococcus pneumoniae): > 200 µM
- MIC (Enterococcus faecalis): > 200 µM

Compound: O=C(CN1CCN(c2cc3c(cc2F)c(=O)c(C(=O)O)cn3-c2ccc([N+](=O)[O-])cc2)CC1)c1ccc(F)cc1
- MIC (Staphylococcus aureus): > 200 µM
- MIC (Streptococcus pneumoniae): > 200 µM
- MIC (Enterococcus faecalis): > 200 µM

Compound: CCn1cc(C(=O)O)c(=O)c2cc(F)c(N3CCN(C/C(=N\O)c4ccc(OC)cc4)CC3)cc21
- MIC (Staphylococcus aureus): 0.41 µM (≈ 0.198 µg/mL)
- MIC (Streptococcus pneumoniae): 13 µM (≈ 6.27 µg/mL)
- MIC (Enterococcus faecalis): 3.23 µM (≈ 1.56 µg/mL)

Compound: CCn1cc(C(=O)O)c(=O)c2cc(F)c(N3CCN(CC(=O)c4ccccc4)CC3)c(F)c21
- MIC (Staphylococcus aureus): 1.71 µM (≈ 0.779 µg/mL)
- MIC (Streptococcus pneumoniae): 13.7 µM (≈ 6.24 µg/mL)
- MIC (Enterococcus faecalis): 13.7 µM (≈ 6.24 µg/mL)

Compound: COc1ccc(C(=O)CN2CCN(c3cc4c(cc3F)c(=O)c(C(=O)O)cn4-c3ccc(N)cc3F)CC2)cc1
- MIC (Staphylococcus aureus): 0.55 µM (≈ 0.302 µg/mL)
- MIC (Streptococcus pneumoniae): 1.82 µM (≈ 0.998 µg/mL)
- MIC (Enterococcus faecalis): 5.47 µM (≈ 3 µg/mL)

Compound: CCn1cc(C(=O)O)c(=O)c2cc(F)c(N3CCN(C/C(=N\OC)c4ccc(Cl)cc4)CC3)cc21
- MIC (Streptococcus pneumoniae): > 200 µM
- MIC (Enterococcus faecalis): > 200 µM

Compound: CCn1cc(C(=O)O)c(=O)c2cc(F)c(N3CCN(CC(=O)c4ccc(OC)cc4)CC3)c(F)c21
- MIC (Staphylococcus aureus): 0.62 µM (≈ 0.301 µg/mL)
- MIC (Streptococcus pneumoniae): > 200 µM
- MIC (Enterococcus faecalis): > 200 µM

Compound: CCn1cc(C(=O)O)c(=O)c2cc(F)c(N3CCN(C/C(=N\N)c4ccc(F)cc4)CC3)cc21
- MIC (Staphylococcus aureus): 1.66 µM (≈ 0.779 µg/mL)
- MIC (Streptococcus pneumoniae): 26.6 µM (≈ 12.5 µg/mL)
- MIC (Enterococcus faecalis): 26.6 µM (≈ 12.5 µg/mL)

Compound: CCn1cc(C(=O)O)c(=O)c2cc(F)c(N3CCN(CC(=O)c4ccc(F)cc4)CC3)cc21
- MIC (Staphylococcus aureus): 6.87 µM (≈ 3.13 µg/mL)
- MIC (Streptococcus pneumoniae): > 200 µM
- MIC (Enterococcus faecalis): > 200 µM

Compound: CCn1cc(C(=O)O)c(=O)c2cc(F)c(N3CCN(C/C(=N\OC)c4ccc(Cl)cc4)CC3)c(F)c21
- MIC (Staphylococcus aureus): > 200 µM
- MIC (Streptococcus pneumoniae): > 200 µM
- MIC (Enterococcus faecalis): > 200 µM

Compound: CCn1cc(C(=O)O)c(=O)c2cc(F)c(N3CCNCC3)cc21 [NORFLOXACIN]
- MIC (Staphylococcus aureus): 4.89 µM (≈ 1.56 µg/mL)
- MIC (Streptococcus pneumoniae): 19.6 µM (≈ 6.26 µg/mL)
- MIC (Enterococcus faecalis): 9.8 µM (≈ 3.13 µg/mL)

Source: ChEMBL document CHEMBL1134762, “Synthesis and antibacterial evaluation of certain quinolone derivatives” (2001)
